Published values from different studies.
Compare with care: the assays were run in different laboratories.
Observed: cell growth or viability

SMILES	cell line	method	concentration	time	viability [%]
O=C(C=Cc1ccccc1)Nc1ccc(Oc2nnc(-c3ccc(Cl)cc3)c3ccccc23)cc1	HepG2	MTT	0.625 µM	24 h	78.5
CC(=O)c1nn(-c2ccc(C)cc2)/c(=N/N=C(\C)c2ccc(NC(=O)c3ccccc3)cc2)s1	HepG2	MTT	2.5 µM		6.81
CC(C)(C)c1cnc(CSc2cnc(NC(=O)C3CCN(CCCCCCCCSc4cccc5c4C(=O)N(C4CCC(=O)NC4=O)C5=O)CC3)s2)o1 (stereo not drawn)	HH	CCK-8	50 nM		92.6
CC(=NNC(=O)c1ccccc1Cl)c1ccc(Nc2nnc(-c3ccc(Cl)cc3)c3ccccc23)cc1	HepG2	MTT	0.625 µM	24 h	28.3
CCOC(=O)c1nn(-c2cccc(Cl)c2)/c(=N/N=C(\C)c2ccc(NC(=O)c3ccccc3)cc2)s1	HepG2	MTT	78 nM		81.9
CC(=NNC(=O)c1ccccc1)c1ccc(Nc2nnc(-c3ccc(Cl)cc3)c3ccccc23)cc1	HepG2	MTT	0.312 µM	24 h	99.6
CC(=O)c1nn(-c2ccccc2Cl)/c(=N/N=C(\C)c2ccc(NC(=O)c3ccccc3)cc2)s1	HepG2	MTT	10 µM		6.13
CC(C)(C)c1cnc(CSc2cnc(NC(=O)C3CCN(C(=O)CCCSc4cccc5c4C(=O)N(C4CCC(=O)NC4=O)C5=O)CC3)s2)o1 (stereo not drawn)	HH	CCK-8	10 nM		99.7
CC(=NNC(=O)COc1ccc2c(C)c(Cc3ccccc3)c(=O)oc2c1C)c1ccc(Br)cc1	HepG2	MTT	0.2 µg/mL		62.9
CC(C)(C)c1cnc(CSc2cnc(NC(=O)C3CCN(CCCCCSc4cccc5c4CN(C4CCC(=O)NC4=O)C5=O)CC3)s2)o1 (stereo not drawn)	HH	CCK-8	0.5 µM		0
CC(=O)Nc1ccc(/C(C)=N/N=c2\sc(C(C)=O)nn2-c2ccc(C)cc2)cc1	HepG2	MTT	5 µM		86
CC(=NNC(=O)c1ccc(N)cc1)c1ccc(Nc2nnc(-c3ccc(Cl)cc3)c3ccccc23)cc1	HepG2	MTT	0.625 µM	24 h	91.5
CCOC(=O)c1nn(-c2cccc(Cl)c2)/c(=N/N=C(\C)c2ccc(NC(=O)c3ccc(Cl)cc3)cc2)s1	HepG2	MTT	2.5 µM		2.86
CC(=NNC(=S)Nc1ccccc1)c1ccc(Nc2nnc(-c3ccc(Cl)cc3)c3ccccc23)cc1	HepG2	MTT	10 µM	24 h	4.26
CC(C)(C)c1cnc(CSc2cnc(NC(=O)C3CCN(CCCCCCCCSc4cccc5c4CN(C4CCC(=O)NC4=O)C5=O)CC3)s2)o1 (stereo not drawn)	HH	CCK-8	0.25 µM		0
